# From ChEMBL document CHEMBL1128543, “Computer-aided design and synthesis of 5-substituted tryptamines and their pharmacology at the 5-HT1D receptor: discovery of compounds with potential anti-migraine properties” (J Med Chem, 1995)
# How the values were obtained:
# [1] = molecular target: T1, Muscarinic acetylcholine receptor M2 (Homo sapiens) (UniProt P08172); experiment: Binding affinity against Muscarinic acetylcholine receptor M2 using rabbit saphenous vein assay.; type: tissue-based; conditions: Oryctolagus cuniculus, target entry is the homologue from another species
# T1 sequence (whole entry): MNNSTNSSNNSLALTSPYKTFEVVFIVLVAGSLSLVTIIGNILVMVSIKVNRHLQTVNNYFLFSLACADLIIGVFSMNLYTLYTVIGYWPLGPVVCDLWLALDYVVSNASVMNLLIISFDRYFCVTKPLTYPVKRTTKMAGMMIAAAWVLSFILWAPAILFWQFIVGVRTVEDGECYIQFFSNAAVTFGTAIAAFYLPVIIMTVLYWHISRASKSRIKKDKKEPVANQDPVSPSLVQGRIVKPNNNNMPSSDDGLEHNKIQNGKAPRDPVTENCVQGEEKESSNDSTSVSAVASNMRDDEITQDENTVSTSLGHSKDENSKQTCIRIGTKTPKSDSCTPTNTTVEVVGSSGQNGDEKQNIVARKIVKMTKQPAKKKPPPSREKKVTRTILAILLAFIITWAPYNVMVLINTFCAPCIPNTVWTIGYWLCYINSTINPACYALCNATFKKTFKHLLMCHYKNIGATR
# [2] = organism: Oryctolagus cuniculus; experiment: Binding affinity against 5-hydroxytryptamine 4 receptor using rabbit saphenous vein assay.; type: tissue-based
# [3] = molecular target: 5-hydroxytryptamine receptor 1D (Homo sapiens) (UniProt P28221); experiment: The compound was tested for intrinsic activity against 5-HT1D receptor; conditions: Oryctolagus cuniculus
# Procedure, shortened: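 Rabbit saphenous vein rings (male New Zealand White; 4–5 mm) mounted on tungsten wires in Krebs–Henseleit buffer, pH 7.4, 37 °C, gassed with 95% O2/5% CO2, at 2 g passive force. Pretreated for 30 min with pargyline (500 μM) and phenoxybenzamine (0.3 μM), then washed. Cumulative 5-HT curve, then after 60 min a test agonist curve. Potency is p[A50]; α is test maximum/5-HT maximum; n ≥ 3.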
# [4] = molecular target: Muscarinic acetylcholine receptor M3 (Homo sapiens) (UniProt P20309); experiment: Binding affinity against Muscarinic acetylcholine receptor M3 using rabbit saphenous vein assay.; type: tissue-based; conditions: Oryctolagus cuniculus, target entry is the homologue from another species
# [5] = molecular target: D(1A) dopamine receptor (Homo sapiens) (UniProt P21728); experiment: Binding affinity was evaluated by Dopamine receptor D1 agonism in the calf striatum by displacing SCH 23390; type: tissue-based; conditions: Oryctolagus cuniculus
# [6] = molecular target: Adrenergic receptor alpha-1 (Homo sapiens) (UniProt P35348+P25100+P35368); experiment: Binding affinity against Alpha-1 adrenergic receptor using rabbit saphenous vein assay.; type: tissue-based; conditions: Oryctolagus cuniculus, target entry is the homologue from another species
# [7] = molecular target: 5-hydroxytryptamine receptor 2A (Homo sapiens) (UniProt P28223); conditions: Oryctolagus cuniculus
# [8] = molecular target: Histamine H2 receptor (Homo sapiens) (UniProt P25021); experiment: Binding affinity against H2 receptor using rabbit saphenous vein assay.; type: tissue-based; conditions: Oryctolagus cuniculus, target entry is the homologue from another species
# [9] = molecular target: 5-hydroxytryptamine receptor 1B (Homo sapiens, UniProt P28222); experiment: Binding affinity against 5-hydroxytryptamine 1D receptor beta using rabbit saphenous vein assay.; type: tissue-based
# Procedure, shortened: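 Saphenous vein rings (4–5 mm) from male New Zealand White rabbits, in Krebs–Henseleit buffer at 37 °C, pH 7.4, gassed 95% O2/5% CO2, 2 g passive force. Pretreated with pargyline (500 μM) and phenoxybenzamine (0.3 μM) for 30 min, then washed. A cumulative 5-HT curve was followed after 60 min by a curve to the test agonist. p[A50] and α relative to 5-HT maximum were derived; mean of n ≥ 3.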
# [10] = molecular target: D(2) dopamine receptor (Homo sapiens) (UniProt P14416); experiment: Binding affinity against Dopamine receptor D2 using rabbit saphenous vein assay.; type: tissue-based; conditions: Oryctolagus cuniculus, target entry is the homologue from another species
# [11] = molecular target: D(2) dopamine receptor (Rattus norvegicus, UniProt P61169); experiment: Binding affinity against Dopamine receptor D2 in rat striatum using [3H]-spiperone as radioligand; type: tissue-based
# Procedure, shortened: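 Incubation was 30 min at 27 °C in Tris-HCl 50 mM/CaCl₂ 5 mM/0.1% ascorbate/10 mM pargyline buffer. Bound and free label were separated by filtration and counted by liquid scintillation. pK_i or pIC₅₀ is the mean of n ≥ 3.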
# [12] = molecular target: Adrenergic receptor alpha-2 (Homo sapiens) (UniProt P08913+P18825+P18089); conditions: Oryctolagus cuniculus; Saphenous vein
# Sequence of D(2) dopamine receptor (Homo sapiens) (P14416 whole entry): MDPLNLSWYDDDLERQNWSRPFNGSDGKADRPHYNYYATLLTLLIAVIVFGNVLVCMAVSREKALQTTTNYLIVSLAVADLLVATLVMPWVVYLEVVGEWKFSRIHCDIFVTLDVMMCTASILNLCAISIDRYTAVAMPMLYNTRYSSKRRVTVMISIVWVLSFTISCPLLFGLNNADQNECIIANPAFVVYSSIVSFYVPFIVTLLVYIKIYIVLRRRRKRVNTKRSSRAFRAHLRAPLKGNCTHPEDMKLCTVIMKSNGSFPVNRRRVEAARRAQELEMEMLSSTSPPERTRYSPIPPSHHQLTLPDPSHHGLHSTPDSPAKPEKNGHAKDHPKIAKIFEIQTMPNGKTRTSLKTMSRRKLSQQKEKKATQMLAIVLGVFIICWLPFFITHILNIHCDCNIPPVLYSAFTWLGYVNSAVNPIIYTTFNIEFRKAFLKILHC
# Sequence of Histamine H2 receptor (Homo sapiens) (P25021 whole entry): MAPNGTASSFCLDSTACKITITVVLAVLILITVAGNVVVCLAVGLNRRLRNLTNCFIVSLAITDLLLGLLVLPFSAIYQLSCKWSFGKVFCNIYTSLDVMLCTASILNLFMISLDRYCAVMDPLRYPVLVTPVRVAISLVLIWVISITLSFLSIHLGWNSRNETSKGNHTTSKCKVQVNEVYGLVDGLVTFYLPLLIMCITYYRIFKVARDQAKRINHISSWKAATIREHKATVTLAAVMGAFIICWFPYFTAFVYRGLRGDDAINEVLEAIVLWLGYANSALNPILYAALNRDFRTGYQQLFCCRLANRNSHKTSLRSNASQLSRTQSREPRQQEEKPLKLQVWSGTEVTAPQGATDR
# Sequence of D(2) dopamine receptor (P61169 whole entry): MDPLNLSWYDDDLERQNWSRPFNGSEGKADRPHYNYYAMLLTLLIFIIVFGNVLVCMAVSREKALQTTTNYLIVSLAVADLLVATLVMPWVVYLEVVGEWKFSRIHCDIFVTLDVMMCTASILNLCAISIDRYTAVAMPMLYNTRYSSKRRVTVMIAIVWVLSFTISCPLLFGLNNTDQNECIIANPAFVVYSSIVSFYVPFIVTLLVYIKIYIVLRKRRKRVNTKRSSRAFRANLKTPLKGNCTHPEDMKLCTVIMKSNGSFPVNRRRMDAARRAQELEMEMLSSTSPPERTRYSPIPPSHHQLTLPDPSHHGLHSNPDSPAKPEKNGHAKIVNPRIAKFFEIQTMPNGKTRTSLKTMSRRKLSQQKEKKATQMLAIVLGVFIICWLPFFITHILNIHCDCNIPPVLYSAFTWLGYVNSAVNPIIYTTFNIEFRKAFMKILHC
# Sequence of Muscarinic acetylcholine receptor M3 (Homo sapiens) (P20309 whole entry, looked up): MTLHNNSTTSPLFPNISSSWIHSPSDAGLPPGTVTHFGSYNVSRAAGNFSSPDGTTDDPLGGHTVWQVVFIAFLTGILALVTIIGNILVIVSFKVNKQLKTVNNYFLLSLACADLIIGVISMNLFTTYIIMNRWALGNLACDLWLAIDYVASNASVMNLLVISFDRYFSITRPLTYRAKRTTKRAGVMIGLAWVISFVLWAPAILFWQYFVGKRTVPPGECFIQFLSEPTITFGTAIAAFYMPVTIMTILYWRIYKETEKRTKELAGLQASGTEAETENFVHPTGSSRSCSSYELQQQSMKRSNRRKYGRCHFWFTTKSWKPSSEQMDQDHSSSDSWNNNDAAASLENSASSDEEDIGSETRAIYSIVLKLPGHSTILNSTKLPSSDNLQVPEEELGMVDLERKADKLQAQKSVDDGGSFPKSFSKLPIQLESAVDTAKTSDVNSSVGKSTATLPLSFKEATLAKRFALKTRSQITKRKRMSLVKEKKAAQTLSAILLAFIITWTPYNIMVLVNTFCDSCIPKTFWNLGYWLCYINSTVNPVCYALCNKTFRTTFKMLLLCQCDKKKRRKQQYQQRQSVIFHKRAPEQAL
# Sequence of D(1A) dopamine receptor (Homo sapiens) (P21728 whole entry): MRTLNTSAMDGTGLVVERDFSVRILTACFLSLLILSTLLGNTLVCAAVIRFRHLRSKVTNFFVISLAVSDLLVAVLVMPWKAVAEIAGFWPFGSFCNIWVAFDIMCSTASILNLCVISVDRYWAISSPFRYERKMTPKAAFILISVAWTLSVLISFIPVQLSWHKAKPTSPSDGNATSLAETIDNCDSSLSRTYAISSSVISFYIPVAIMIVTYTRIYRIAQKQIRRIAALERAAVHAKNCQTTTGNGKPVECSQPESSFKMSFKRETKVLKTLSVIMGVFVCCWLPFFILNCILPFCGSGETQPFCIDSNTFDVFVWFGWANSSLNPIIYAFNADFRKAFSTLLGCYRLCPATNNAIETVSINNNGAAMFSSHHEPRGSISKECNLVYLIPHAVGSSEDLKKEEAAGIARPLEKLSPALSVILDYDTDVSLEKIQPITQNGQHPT
# Sequence of 5-hydroxytryptamine receptor 1B (P28222 whole entry): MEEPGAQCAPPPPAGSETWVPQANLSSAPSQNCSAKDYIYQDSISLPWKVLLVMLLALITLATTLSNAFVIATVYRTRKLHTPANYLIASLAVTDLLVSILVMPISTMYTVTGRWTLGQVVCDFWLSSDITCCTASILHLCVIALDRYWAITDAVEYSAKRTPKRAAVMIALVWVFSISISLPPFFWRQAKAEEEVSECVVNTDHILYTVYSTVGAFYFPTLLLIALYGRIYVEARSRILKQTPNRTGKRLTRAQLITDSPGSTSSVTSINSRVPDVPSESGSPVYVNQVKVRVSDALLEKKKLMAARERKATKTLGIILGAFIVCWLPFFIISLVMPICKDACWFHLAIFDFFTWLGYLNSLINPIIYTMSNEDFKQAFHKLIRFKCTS
# Sequence of 5-hydroxytryptamine receptor 2A (Homo sapiens) (P28223 whole entry): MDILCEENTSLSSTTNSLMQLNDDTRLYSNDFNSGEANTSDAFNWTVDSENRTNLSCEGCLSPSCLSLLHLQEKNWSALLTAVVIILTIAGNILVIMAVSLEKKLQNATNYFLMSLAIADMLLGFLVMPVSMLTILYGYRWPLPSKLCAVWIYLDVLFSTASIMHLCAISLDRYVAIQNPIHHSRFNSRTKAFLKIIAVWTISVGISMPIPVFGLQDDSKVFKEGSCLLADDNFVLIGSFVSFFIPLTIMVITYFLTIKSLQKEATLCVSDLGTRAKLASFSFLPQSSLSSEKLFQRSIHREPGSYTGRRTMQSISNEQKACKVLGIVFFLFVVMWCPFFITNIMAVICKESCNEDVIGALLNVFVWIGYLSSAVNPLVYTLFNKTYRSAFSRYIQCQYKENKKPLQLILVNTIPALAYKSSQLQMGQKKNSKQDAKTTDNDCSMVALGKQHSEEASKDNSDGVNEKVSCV
# Sequence of 5-hydroxytryptamine receptor 1D (Homo sapiens) (P28221 whole entry): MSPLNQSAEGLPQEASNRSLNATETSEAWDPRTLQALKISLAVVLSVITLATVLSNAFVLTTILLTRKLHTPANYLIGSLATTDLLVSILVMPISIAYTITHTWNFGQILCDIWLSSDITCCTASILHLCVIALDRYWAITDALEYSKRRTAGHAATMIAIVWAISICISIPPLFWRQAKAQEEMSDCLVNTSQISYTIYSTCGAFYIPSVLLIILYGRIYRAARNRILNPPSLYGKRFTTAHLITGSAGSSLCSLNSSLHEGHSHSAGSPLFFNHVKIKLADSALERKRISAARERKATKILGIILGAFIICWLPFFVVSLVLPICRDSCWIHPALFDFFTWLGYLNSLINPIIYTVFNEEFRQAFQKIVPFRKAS
smiles,measurement,setting,value
CN(C)CCc1c[nH]c2ccc(C[C@H]3COC(=O)N3)cc12 [ZOLMITRIPTAN],p[A50],[1],< 4.5
same,p[A50],[2],5.3
same,Intrinsic activity,[3],0.77
same,p[A50],[4],< 4.5
same,p[A50],[5],< 4
same,p[A50],[6],< 4
same,p[A50],[7],6.6
same,p[A50],[8],< 4.5
same,Kd,[9],1500 pM
same,p[A50],[10],< 4
same,Kd,[11],40 pM
same,p[A50],[12],4.1
